Measurements reported in ChEMBL document CHEMBL1135061, “Synthesis, hydrolytic activation and cytotoxicity of etoposide prodrugs” (Bioorg Med Chem Lett, 2002).

Experiments:
[1] = Tested for half life period at 37 degree Celsius in PBS buffer at 11.8 pH containing porcine liver esterase; format: ADME, Sus scrofa; settings: pig, pH 11.8
In short: (§1)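 Drug at 37 °C in acetonitrile–aqueous buffer (20/80 vol%) at set pH, in human serum, or with pig liver carboxylic ester hydrolase. Serum samples pre-separated on C18 cartridges. Aliquots mixed 1:1 with acetonitrile, centrifuged, supernatant analysed by HPLC peak areas. First-order log conversion–time plots; k_obs and t1/2 from slopes; mean ± SD.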

[2] = biological target: T1, S-formylglutathione hydrolase (Sus scrofa) (UniProt Q9GJT2); test: Tested for rate constant at 37 degree Celsius in PBS buffer at 11.8 pH containing porcine liver esterase expressed in 10 e-3 min e-1; in short: as §1
T1 sequence (whole entry): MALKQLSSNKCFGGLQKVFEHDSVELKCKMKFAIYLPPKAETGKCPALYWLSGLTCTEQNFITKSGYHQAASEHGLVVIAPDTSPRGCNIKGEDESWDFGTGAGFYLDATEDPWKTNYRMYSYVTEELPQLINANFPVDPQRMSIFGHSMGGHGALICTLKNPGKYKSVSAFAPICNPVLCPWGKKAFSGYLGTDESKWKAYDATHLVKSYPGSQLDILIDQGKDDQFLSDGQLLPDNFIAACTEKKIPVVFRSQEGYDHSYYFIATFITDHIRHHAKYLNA

MOVP-3 = test: Tested for cytotoxicity against VP 16 resistant Molt3 type MOVP-3 cell line expressing MDR-1 (++) gene; format: functional, cell-based; settings: Homo sapiens
In short: (§2)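 XTT assay; 10,000 tumor cells/well preincubated 24 h at 37 °C, 5% CO2, then drug added directly from DMSO stocks over 100 fM to […] range. After 72 h XTT added, 4 h further incubation, OD read at 450 nm. IC50 (50% growth inhibition) derived from viability–dilution plots of duplicate runs.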

SW480 = test: Tested for cytotoxicity against Colon adenocarcinoma resistant type SW480 cell line expressing MDR-1 (+) gene; ~50% cells affected by drug; format: functional, cell-based; settings: Homo sapiens; in short: as §2
HT-29 [3] = test: Tested for cytotoxicity against Colon carcinoma type HT-29 cell line expressing MDR-1 (-) gene; format: functional, cell-based; settings: Homo sapiens; in short: as §2
VCR100 = test: Tested for cytotoxicity against T-lymphoblastoide VC resistant type VCR 100 cell line expressing MDR-1 (+) gene; format: functional, cell-based, Homo sapiens; in short: as §2
ADR5000 cell line = test: Tested for cytotoxicity against Doxo resistant A2780 type ADR5000 cell line expressing MDR-1 (++) gene; format: functional, cell-based; settings: Homo sapiens; in short: as §2
[4] = Tested for half life period at 37 degree Celsius in PBS buffer at 7.3 pH in containing porcine liver esterase; format: ADME, Sus scrofa; settings: pig, pH 7.3; in short: as §1
A2780 = test: Tested for cytotoxicity against Ovarian carcinoma parental type A2780 cell line expressing MDR-1 (-) gene; format: functional, cell-based; settings: Homo sapiens; in short: as §2
MOLT-3 = test: Tested for cytotoxicity against parental T-cell leukemia type Molt 3 cell line expressing MDR-1 (-) gene; format: functional, cell-based; settings: Homo sapiens; in short: as §2
[5] = Tested for half life period at 37 degree Celsius in PBS buffer at 7.3 pH containing porcine liver esterase; format: ADME, Sus scrofa; settings: pig, pH 7.3; in short: as §1
HT-29 [6] = test: Tested for cytotoxicity against Colon carcinoma type HT-29 cell line expressing MDR-1 (-) gene; 35% of cells were affected; format: functional, cell-based; settings: Homo sapiens; in short: as §2
[7] = Tested for half life period at 37 degree Celsius in PBS buffer at 8.0 pH containing human serum esterase; format: ADME; settings: pH 8; in short: as §1
[8] = biological target: Cholinesterase (Homo sapiens) (UniProt P06276); test: Tested for rate constant at 37 degree Celsius in PBS buffer at 8.0 pH containing human serum esterase expressed in 10 e-3 min e-1
Cholinesterase (Homo sapiens), sequence (P06276 whole entry): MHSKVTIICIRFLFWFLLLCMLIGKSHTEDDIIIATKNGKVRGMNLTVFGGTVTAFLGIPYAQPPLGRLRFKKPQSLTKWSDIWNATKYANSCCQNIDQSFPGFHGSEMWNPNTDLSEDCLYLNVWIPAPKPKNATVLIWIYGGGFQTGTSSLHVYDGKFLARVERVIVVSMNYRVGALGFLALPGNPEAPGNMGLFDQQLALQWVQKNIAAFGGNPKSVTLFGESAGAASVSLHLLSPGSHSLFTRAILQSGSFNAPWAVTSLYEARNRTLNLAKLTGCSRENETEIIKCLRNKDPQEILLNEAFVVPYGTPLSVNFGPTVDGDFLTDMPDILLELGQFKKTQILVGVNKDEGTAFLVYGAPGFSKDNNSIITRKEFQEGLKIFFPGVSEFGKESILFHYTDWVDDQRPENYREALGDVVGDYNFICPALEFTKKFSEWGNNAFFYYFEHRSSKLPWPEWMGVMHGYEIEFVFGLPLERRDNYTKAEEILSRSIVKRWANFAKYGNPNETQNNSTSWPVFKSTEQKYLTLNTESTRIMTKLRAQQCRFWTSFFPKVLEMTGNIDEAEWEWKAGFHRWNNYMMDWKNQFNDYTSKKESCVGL
In short: (§3)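 Prodrug dissolved at 37 °C in 20/80 vol% acetonitrile–aqueous PBS at the stated pH, in human serum, or with pig liver carboxylic ester hydrolase. Serum samples were pre-cleaned on C18 cartridges. Aliquots were quenched with an equal volume of acetonitrile and centrifuged, and the supernatant was analysed by HPLC peak area. k_obs was taken from the slope of first-order log conversion–time plots and reported as mean ± SD.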

[9] = Tested for half life period at 37 degree Celsius in PBS buffer at 10.5 pH containing human serum esterase; format: ADME; settings: pH 10.5; in short: as §1
[10] = biological target: Cholinesterase (Homo sapiens) (UniProt P06276); test: Tested for rate constant at 37 degree Celsius in PBS buffer at 10.5 pH containing human serum esterase expressed in 10 e-3 min e-1; in short: as §3
[11] = Tested for half life period at 37 degree Celsius in PBS buffer at 8.8 pH containing human serum esterase; format: ADME; settings: pH 8.8; in short: as §1
[12] = Tested for half life period at 37 degree Centigrade in PBS buffer at 7.3 pH containing human serum esterase; format: ADME; settings: pH 7.3; in short: as §1
[13] = biological target: Cholinesterase (Homo sapiens) (UniProt P06276); test: Tested for rate constant at 37 degree Celsius in PBS buffer at 7.3 pH in human serum containing porcine liver esterase expressed in 10 e-3 min e-1; format: cell-free; in short: as §3
[14] = biological target: Cholinesterase (Homo sapiens) (UniProt P06276); test: Tested for rate constant at 37 degree Celsius in PBS buffer at 8.8 pH containing human serum esterase expressed in 10 e-3 min e-1; in short: as §3

## COc1cc([C@@H]2c3cc4c(cc3C(O[C@@H]3O[C@H]5CO[C@@H](C)O[C@H]5[C@H](O)[C@@H]3O)C3COC(=O)[C@@H]32)OCO4)cc(OC)c1OC(=O)OCC1COC(C)(C)O1 (stereo partly drawn)
[1]
  half-life: 1.39 h
[2]
  K obs: 8.33
MOVP-3
  IC50: 12 nM
SW480
  IC50: 110 nM
HT-29 [3]
  IC50: 3.5 nM
VCR100
  IC50: 3200 nM
ADR5000 cell line
  IC50: 6500 nM
[4]
  half-life: 12.5 h
A2780
  IC50: 90 nM
MOLT-3
  IC50: 10 nM
[5]
  half-life: 0.236 h

## COc1cc([C@@H]2c3cc4c(cc3[C@@H](O[C@@H]3O[C@@H]5CO[C@@H](C)O[C@H]5[C@H](O)[C@H]3O)[C@H]3COC(=O)[C@H]23)OCO4)cc(OC)c1O [ETOPOSIDE]
HT-29 [6]
  IC50: 10000 nM
MOVP-3
  IC50: 7550 nM
SW480
  IC50: 50000 nM
VCR100
  IC50: 15500 nM
ADR5000 cell line
  IC50: 100000 nM
A2780
  IC50: 65000 nM
MOLT-3
  IC50: 65 nM

## COc1cc([C@@H]2c3cc4c(cc3C(O[C@@H]3O[C@H]5CO[C@@H](C)O[C@H]5[C@H](O)[C@@H]3O)C3COC(=O)[C@@H]32)OCO4)cc(OC)c1OC(=O)OCC(O)CO (stereo partly drawn)
[7]
  half-life: 3.61 h
[8]
  K obs: 3.2
[9]
  half-life: 6.93 min
MOVP-3
  IC50: 50 nM
[10]
  K obs: 100
SW480
  IC50: 110 nM
HT-29 [3]
  IC50: 5.7 nM
VCR100
  IC50: 7600 nM
ADR5000 cell line
  IC50: 38000 nM
[11]
  half-life: 1.62 h
[12]
  half-life: 0.934 h
[13]
  K obs: 12.4
A2780
  IC50: 580 nM
MOLT-3
  IC50: 35 nM
[14]
  K obs: 7.14
